Measurements published in ChEMBL document CHEMBL2086296, “Synthesis of novel quinoline-2-one based chalcones of potential anti-tumor activity” (Eur J Med Chem, 2012).

What was measured:
[1] = tested on: HOP-62; assay: Cytotoxicity against human HOP62 cells after 24 hrs by SRB assay; type: functional; conditions: HOP-62, 24 h
Method in brief: (§1)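 NCI 60-line screen. Cells in RPMI 1640 with 5% FBS and 2 mM L-glutamine, seeded at 5,000–40,000 cells/well by doubling time, then incubated 24 h at 37 °C, 5% CO2 before dosing. Time-zero plates fixed with TCA at drug addition. DMSO stocks diluted in medium with gentamicin to five concentrations, […]. Protein read by SRB staining. GI50, TGI and LC50 derived relative to control and time-zero.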

[2] = tested on: NCI-H226; assay: (§2) Cytotoxicity against human NCI-H226 cells after 24 hrs by SRB assay; type: functional; conditions: NCI-H226, 24 h; method in brief: as §1
[3] = tested on: NCI-H522; assay: Cytotoxicity against human NCI-H522 cells after 24 hrs by SRB assay; type: functional; conditions: NCI-H522, 24 h; method in brief: as §1
[4] = tested on: NCI-H322M; assay: (§3) Cytotoxicity against human NCI-H322M cells after 24 hrs by SRB assay; type: functional; method in brief: as §1
[5] = tested on: A549; assay: Cytotoxicity against human A549 cells after 24 hrs by SRB assay; type: functional; conditions: A549, 24 h; method in brief: as §1
[6] = tested on: COLO 205; assay: (§4) Cytotoxicity against human COLO205 cells after 24 hrs by SRB assay; type: functional; conditions: COLO 205, 24 h; method in brief: as §1
[7] = tested on: HCT-15; assay: (§5) Cytotoxicity against human HCT15 cells after 24 hrs by SRB assay; type: functional; conditions: HCT-15, 24 h; method in brief: as §1
[8] = tested on: HCC 2998; assay: Cytotoxicity against human HCC2998 cells after 24 hrs by SRB assay; type: functional; conditions: HCC 2998, 24 h; method in brief: as §1
[9] = tested on: Malme-3M; assay: (§6) Cytotoxicity against human MALME-3M cells after 24 hrs by SRB assay; type: functional; method in brief: as §1
[10] = tested on: SK-MEL-28; assay: (§7) Cytotoxicity against human SK-MEL-28 cells after 24 hrs by SRB assay; type: functional; conditions: SK-MEL-28, 24 h; method in brief: as §1
[11] = tested on: CAKI-1; assay: Cytotoxicity against human CAKI-1 cells after 24 hrs by SRB assay; type: functional; conditions: CAKI-1, 24 h; method in brief: as §1
[12] = tested on: TK-10; assay: (§8) Cytotoxicity against human TK10 cells after 24 hrs by SRB assay; type: functional; conditions: TK-10, 24 h
Method in brief: (§9)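 NCI 60-cell screen. Cells are grown in RPMI 1640 with 5% FBS and 2 mM L-glutamine and seeded at 5,000–40,000 cells/well according to doubling time. They are preincubated 24 h at 37 °C in 5% CO2, and Tz plates are TCA-fixed at drug addition. Drug stock is in DMSO, diluted in medium with gentamicin, and tested at five concentrations (100, 10, 1.0, 0.1, […]). Protein is read by SRB staining. GI50, TGI and LC50 are derived relative to time-zero and control wells.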

[13] = tested on: UO-31; assay: (§10) Cytotoxicity against human UO31 cells after 24 hrs by SRB assay; type: functional; conditions: UO-31, 24 h; method in brief: as §9
[14] = tested on: DU-145; assay: Cytotoxicity against human DU145 cells after 24 hrs by SRB assay; type: functional; conditions: DU-145, 24 h; method in brief: as §1
[15] = tested on: MCF7; assay: Cytotoxicity against human MCF7 cells after 24 hrs by SRB assay; type: functional; conditions: MCF7, 24 h; method in brief: as §1
[16] = tested on: T47D; assay: Cytotoxicity against human T47D cells after 24 hrs by SRB assay; type: functional; method in brief: as §9
[17] = tested on: RPMI-8226; assay: Cytotoxicity against human RPMI8226 cells after 24 hrs by SRB assay; type: cell-based; conditions: rpmi-8226, 24 h
Method in brief: (§11)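 NCI 60-cell screen. Cells grown in RPMI 1640 with 5% FBS and 2 mM L-glutamine, seeded at 5,000–40,000 cells/well, preincubated 24 h at 37 °C in 5% CO2. Drug stock in DMSO, diluted in medium with gentamicin; five final concentrations, 100, 10, 1.0, 0.1 and […]. Time-zero plates were TCA-fixed. Protein read by SRB staining; GI50, TGI and LC50 taken relative to time-zero.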

[18] = tested on: NCI-H226; assay: as §2; type: cell-based; conditions: nci-h226, 24 h; method in brief: as §11
[19] = tested on: NCI-H460; assay: Cytotoxicity against human NCI-H460 cells after 24 hrs by SRB assay; type: cell-based; conditions: nci-h460, 24 h; method in brief: as §11
[20] = tested on: NCI-H322M; assay: as §3; type: cell-based; method in brief: as §11
[21] = tested on: COLO 205; assay: as §4; type: cell-based; conditions: colo 205, 24 h; method in brief: as §11
[22] = tested on: HCT-15; assay: as §5; type: cell-based; conditions: hct-15, 24 h; method in brief: as §11
[23] = tested on: KM12; assay: Cytotoxicity against human KM12 cells after 24 hrs by SRB assay; type: cell-based; conditions: km12, 24 h; method in brief: as §11
[24] = tested on: SF-295; assay: Cytotoxicity against human SF295 cells after 24 hrs by SRB assay; type: cell-based; conditions: sf-295, 24 h; method in brief: as §11
[25] = tested on: U-251; assay: Cytotoxicity against human U251 cells after 24 hrs by SRB assay; type: cell-based; conditions: u-251, 24 h
Method in brief: (§12)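 NCI 60-cell-line screen: cells grown in RPMI 1640 with 5% FBS and 2 mM L-glutamine, seeded at 5,000–40,000 cells/well by doubling time, and preincubated 24 h at 37 °C in 5% CO2. Time-zero plates were TCA-fixed. DMSO stocks were diluted in medium with gentamicin to five concentrations (100, 10, 1.0, 0.1, […]). Protein was read by SRB, and GI50, TGI and LC50 were derived against time-zero.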

[26] = tested on: SNB-19; assay: Cytotoxicity against human SNB19 cells after 24 hrs by SRB assay; type: cell-based; conditions: snb-19, 24 h; method in brief: as §12
[27] = tested on: Malme-3M; assay: as §6; type: cell-based; method in brief: as §11
[28] = tested on: HL-60; assay: Cytotoxicity against human HL60 cells after 24 hrs by SRB assay; type: functional; conditions: HL-60, 24 h; method in brief: as §1
[29] = tested on: M14; assay: Cytotoxicity against human M14 cells after 24 hrs by SRB assay; type: cell-based; conditions: m14, 24 h; method in brief: as §11
[30] = tested on: SK-MEL-28; assay: as §7; type: cell-based; conditions: sk-mel-28, 24 h; method in brief: as §11
[31] = tested on: NCI/ADR-RES; assay: Cytotoxicity against human NCI/ADR-RES cells after 24 hrs by SRB assay; type: cell-based; method in brief: as §11
[32] = tested on: OVCAR-8; assay: Cytotoxicity against human OVCAR8 cells after 24 hrs by SRB assay; type: cell-based; conditions: ovcar-8, 24 h; method in brief: as §11
[33] = tested on: OVCAR-5; assay: Cytotoxicity against human OVCAR5 cells after 24 hrs by SRB assay; type: cell-based; conditions: ovcar-5, 24 h; method in brief: as §11
[34] = tested on: TK-10; assay: as §8; type: cell-based; conditions: tk-10, 24 h; method in brief: as §12
[35] = tested on: UO-31; assay: as §10; type: cell-based; conditions: uo-31, 24 h; method in brief: as §12
[36] = tested on: MDA-MB-231; assay: Cytotoxicity against human MDA-MB-231 cells after 24 hrs by SRB assay; type: cell-based; conditions: mda-mb-231, 24 h; method in brief: as §11
[37] = tested on: BT-549; assay: Cytotoxicity against human BT549 cells after 24 hrs by SRB assay; type: cell-based; conditions: bt-549, 24 h; method in brief: as §11

SMILES: O=C(/C=C/c1cc2ccccc2[nH]c1=O)c1ccc(O)cc1
- GI50 [1]: 2.62 µM
- TGI [1]: 8.17 µM
- GI50 [2]: 3.29 µM
- TGI [2]: 10.9 µM
- GI50 [3]: 1.7 µM
- TGI [3]: 3.29 µM
- GI50 [4]: 3.98 µM
- TGI [4]: 16.8 µM
- GI50 [5]: 2.73 µM
- TGI [5]: 11.8 µM
- GI50 [6]: 4.05 µM
- TGI [6]: 19.7 µM
- GI50 [7]: 2.71 µM
- TGI [7]: 12.8 µM
- GI50 [8]: 4.13 µM
- TGI [8]: 22.3 µM
- GI50 [9]: 10.4 µM
- TGI [9]: 33.6 µM
- GI50 [10]: 5.11 µM
- TGI [10]: 19.5 µM
- GI50 [11]: 4.71 µM
- TGI [11]: > 100 µM
- GI50 [12]: 3.81 µM
- TGI [12]: 11.8 µM
- GI50 [13]: 4.38 µM
- TGI [13]: 26.6 µM
- GI50 [14]: 4.02 µM
- TGI [14]: 14.3 µM
- GI50 [15]: 3.49 µM
- TGI [15]: 16.8 µM
- GI50 [16]: 4.19 µM
- TGI [16]: 20.4 µM
- LC50 [17]: > 100 µM
- LC50 [18]: 34.5 µM
- LC50 [19]: > 100 µM
- LC50 [20]: 55.5 µM
- LC50 [21]: 76.8 µM
- LC50 [22]: > 100 µM
- LC50 [23]: 15.4 µM
- LC50 [24]: > 100 µM
- LC50 [25]: 45.3 µM
- LC50 [26]: 50.6 µM
- LC50 [27]: > 100 µM
- GI50 [28]: 2.66 µM
- TGI [28]: 6.86 µM
- LC50 [29]: > 100 µM
- LC50 [30]: 66.3 µM
- LC50 [31]: > 100 µM
- LC50 [32]: > 100 µM
- LC50 [33]: 44.4 µM
- LC50 [34]: 34.6 µM
- LC50 [35]: > 100 µM
- LC50 [36]: > 100 µM
- LC50 [37]: > 100 µM
